pEC50 data for one molecule are collected here from publication PMC6071421 (Journal of investigative medicine : the official …, 2017).

The test deals with T1, FFA2 (GPR43; Ffar2) (Mus musculus, UniProt Q8VCK6).
T1 sequence (Q8VCK6 1-330): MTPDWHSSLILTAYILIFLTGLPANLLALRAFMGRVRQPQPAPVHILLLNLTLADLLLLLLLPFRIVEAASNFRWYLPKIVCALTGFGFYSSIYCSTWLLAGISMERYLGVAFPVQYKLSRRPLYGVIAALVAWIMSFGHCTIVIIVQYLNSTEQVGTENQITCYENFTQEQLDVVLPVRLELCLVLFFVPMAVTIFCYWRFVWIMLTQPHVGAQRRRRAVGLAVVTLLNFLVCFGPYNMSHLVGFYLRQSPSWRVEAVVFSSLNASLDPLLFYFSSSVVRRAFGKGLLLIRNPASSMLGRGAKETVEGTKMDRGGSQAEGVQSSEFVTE
Description: Ca2+ mobilization, Fluo-8, fluorometric imaging plate reader, beta TC3 cells. Type of test: cell-based. The following applies: agonist; endogenous receptor in beta TC3 cells; N = 13. The method in brief: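 Mouse βTC3 β cells (express Ffar2 but not Ffar3) loaded with 5 μM Fluo-8 for 60 min at 37°C. Test compounds were added as serial dilutions, each concentration in quadruplicate, and fluorescence was read on a FLIPR. Response was delta F/f: (post-stimulation max − pre-stimulation min)/pre-stimulation min. pEC50 and Emax came from non-linear regression. Experiments were repeated in triplicate.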
(Calcium flux is commonly read through the fluorescence of an indicator in the cells.)

As to `CC(=O)O` [Acetate], the pEC50 is given as 2.32±0.21 -log M.
